Tests used:
Colletotrichum fragariae [1] = test: Antifungal activity against Colletotrichum fragariae assessed as growth inhibition at 4 uL in 2 mM acetone by direct bioautography; assay type: functional
In short: (§1)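 Standards applied at 2 mM in 4 μL acetone onto silica TLC plates and tested by direct bioautography against each Colletotrichum species. Activity read as clear inhibitory zone size (mm), reported as mean ± SEM. Technical-grade fungicides at 2 mM in 2 μL EtOH served as internal standards. Runs repeated multiple times in dose- and non-dose-response formats.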

[2] = system: Colletotrichum gloeosporioides; test: Antifungal activity against Colletotrichum gloeosporioides assessed as growth inhibition at 4 uL in 2 mM acetone by direct bioautography; assay type: functional; in short: as §1
Colletotrichum acutatum [3] = test: Antifungal activity against Colletotrichum acutatum assessed as growth inhibition at 4 uL in 2 mM acetone by direct bioautography; assay type: functional; in short: as §1
[4] = system: Colletotrichum gloeosporioides; test: Antifungal activity against Colletotrichum gloeosporioides assessed as growth inhibition at 2 uL in 2 mM EtOH by direct bioautography
Colletotrichum fragariae [5] = test: Antifungal activity against Colletotrichum fragariae assessed as growth inhibition at 2 uL in 2 mM EtOH by direct bioautography
Colletotrichum acutatum [6] = test: Antifungal activity against Colletotrichum acutatum assessed as growth inhibition at 2 uL in 2 mM EtOH by direct bioautography

| Compound | inhibition zone (IZ) (Colletotrichum fragariae [1]) [mm] | inhibition zone (IZ) [2] [mm] | inhibition zone (IZ) (Colletotrichum acutatum [3]) [mm] | inhibition zone (IZ) [4] [mm] | inhibition zone (IZ) (Colletotrichum fragariae [5]) [mm] | inhibition zone (IZ) (Colletotrichum acutatum [6]) [mm] |
| --- | --- | --- | --- | --- | --- | --- |
| CC1(C)[C@H]2CC[C@]1(C)[C@H](O)C2 [(-)-BORNEOL] | 0 | 0 | 0 |  |  |  |
| CC1(C)[C@H]2CC[C@]1(C)C(=O)C2 [(-)-CAMPHOR] | 0 | 0 | 0 |  |  |  |
| CO/C=C(/C(=O)OC)c1ccccc1Oc1cc(Oc2ccccc2C#N)ncn1 [AZOXYSTROBIN] |  |  |  | 28.33 | 19.33 | 24.33 |
| CCCCNC(=O)n1c(NC(=O)OC)nc2ccccc21 [BENOMYL] |  |  |  | 19.33 | 18.33 | 18 |
| CC1(C)C2CCC1(C)C(O)C2 (stereo not drawn) [BORNEOL] | 0 | 0 | 0 |  |  |  |
| CC12CCC(CC1=O)C2(C)C (stereo not drawn) [CAMPHOR] | 0 | 0 | 0 |  |  |  |
| O=C1C2CC=CCC2C(=O)N1SC(Cl)(Cl)Cl (stereo not drawn) [CAPTAN] |  |  |  | 10.33 | 15 | 14.67 |
| Cc1ccc(C(C)C)cc1O [CARVACROL] | 3.4 | 3.5 | 4.5 |  |  |  |
| Cc1cc(C2CC2)nc(Nc2ccccc2)n1 [CYPRODINIL] |  |  |  | 29.33 | 30.33 | 29.33 |
| CC12CCC(CC1)C(C)(C)O2 [EUCALYPTOL] | 0 | 0 | 0 |  |  |  |
| Cc1ccc(C(C)C)c(O)c1 [THYMOL] | 0 | 0 | 0 |  |  |  |
